High-throughput results: PubChem, several laboratories
Many of the other results were omitted from the sample, so hits are more common in it than they were.
CHOP inhibitor = inhibitors of CHOP promoter induction, primary screen, cell-based, unfolded protein response, luciferase reporter. CHO-K1 CHOP-promoter luciferase, tunicamycin-induced, 15-18 h. 3.8% of 220,000 active. inhibition, % at 10 µM. AID 2732, 2010;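 active = compounds that reduced the stress-induced luciferase reporter signal by more than about 70% of percent inhibition, limit read from the data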;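 note: 0% = tunicamycin plus vehicle and 100% = wells without tunicamycin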
XBP1 UPR activ = activators of adaptive XBP1 UPR arm, primary screen, cell-based, CHO-XBP1 luciferase reporter, luminescence, uHTS | IRE1-XBP1 UPR activation; percent of tunicamycin response, DMSO as zero | activation, % at 20 µM | 0.33% of 330,000 active | AID 463104, 2010;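 active = versus positive control, 20 µM dose yields 30% or more activation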;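 note: 100% = tunicamycin at 10 µg/mL and 0% = DMSO only wells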
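Assay system: IRE1-XBP1 luciferase reporter CHO line. Input: 1000 cells/well. Buffer or medium: F12 with 10% serum. Doses: 20 µM, 1% DMSO. Times: overnight seeding at 37 °C, 6 h compound treatment at 37 °C. Technique: Steady-Glo luciferase glow luminescence, 10 min after reagent addition.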
UPR CHOP act = activators of apoptotic CHOP UPR arm, primary screen, cell-based, CHO-CHOP luciferase reporter, luminescence, uHTS; UPR activation; percent of tunicamycin response over DMSO baseline; activation, % at 10 µM; 0.34% of 330,000 active;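 active = at 10 µM dose, activation of 40% or more, normalized to positive control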;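 note: 100% = tunicamycin at 10 µg/mL and 0% = DMSO alone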
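Assay system: CHO-CHOP cells, stable luciferase reporter of PERK-eIF2a-CHOP signalling / Buffer or medium: F12 plus 10% serum / Compound dosing: one dose, 10 µM in 0.5% DMSO / Times: 6 h compound treatment, 37 °C / Technique: luciferase luminescence / Read-out: % reporter activation, DMSO baseline versus tunicamycin full activation / Benchmarks: tunicamycin and DMSO controls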
T cruzi inh = inhibitors of intracellular T. cruzi growth, primary screen, luminescence, NIH3T3 host cells | T. cruzi beta-gal in NIH3T3, 90 h | inhibition, % (concentration not given with the values) | 1.4% of 300,000 active | AID 1885, 2009;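 active = mean inhibition across valid replicates above about 55%, limit read from the data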;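 note: signal also drops with host cell toxicity which is not excluded here; 0% = plate median of DMSO wells and 100% = zero luminescence signal; higher percent means less beta-gal luminescence so fewer parasites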
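Assay system: NIH/3T3 host cells with β-galactosidase reporter T. cruzi; input: 5,000 host fibroblasts per well; compound: single 50 nL compound addition per well in DMSO; timing: ≥90 h infection period, 3 h prior cell attachment; measured by: GalScreen β-gal luminescence, detergent lysis, 60 min; evaluation: percent inhibition of parasite-derived β-gal signal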
Dynein transport = inhibitors of GR-EGFP nuclear translocation, primary screen, dynein cargo transport inhibitor project, imaging, high-content, 3617.4 mouse cells. test concentration mostly 20 µM; stimulated with dexamethasone, 1 µM; active compounds read low. z-score, hits read low. 0.47% of 220,000 active. AID 1381, 2008;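 active = plate z-score of nuclear minus cytoplasmic receptor signal below a set negative limit, without overly bright fluorescence or cell loss, cut at about -3.5 in these data, passing the limit was not always enough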;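 note: z-score of nuclear minus cytoplasmic ring GR-EGFP intensity difference per well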
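Buffer or medium: tet-free, stripped-serum medium; reagent: dexamethasone at 1.0 µM final, 30 min; incubation: 48 h induction, 1 h compound, 30 min dex at 37 °C; measured by: formaldehyde fixation, Hoechst nuclear stain, 10x automated fluorescence imaging; read-out: nuclear-to-cytoplasmic GR-EGFP distribution per well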
Lmaj promast = Leishmania major promastigote growth inhibition, primary screen | 9% of 200,000 active | inhibition, % at 10 µM | AID 1063, 2008 | Leishmania major promastigotes, resazurin fluorescence viability; in the data active = inhibition above about 50%;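 note: promastigotes grown with compound for 44 hours at 28 °C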
CHOP UPR conf = activators of apoptotic CHOP UPR arm, confirmation, cell-based, CHO-CHOP luciferase reporter, single concentration; shares compounds with UPR CHOP act; CHO-CHOP cells, CHOP-luciferase reporter luminescence; percent of tunicamycin response, DMSO as zero; activation, % at 10 µM; 64% of 1,000 active; AID 463112, 2010; in the data active = activation above about 33%;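 note: 0% = DMSO wells and 100% = tunicamycin 10 µg/mL wells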
XBP1 UPR conf = IRE1-XBP1 UPR arm activators, confirmation, cell-based, CHO-XBP1 luciferase reporter, luminescence, single concentration; AID 485299, 2010; activation, % at 20 µM; 63% of 1,000 active; shares compounds with XBP1 UPR activ;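 active = reporter signal at least 30% of the positive control's activation in two or more of four replicate wells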;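 note: plate controls were DMSO negative control for no effect and tunicamycin 10 µg/mL positive control for full effect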
Active calls of the source: *; · = no result shown.

SMILES | CHOP inhibitor | XBP1 UPR activ | UPR CHOP act | T cruzi inh | Dynein transport | Lmaj promast | CHOP UPR conf | XBP1 UPR conf
O=c1/c(=C/c2ccc(O)cc2)sc2nc3cc(Br)cnc3n12 | -23 | 79* | 63* | -18 | -0.28 | -4 | 13 | 21
CCN1CCN(Cc2c(C(=O)N/N=C(\C)c3ccc(Cl)c(Cl)c3)nnn2-c2nonc2N)CC1 | · | 0 | 1 | 1 | · | · | · | ·
Oc1ccc(/C=N/Nc2ncnc3c2ncn3Cc2ccccc2)cc1O | -55 | 136* | 223* | -8 | -0.79 | 7 | 67* | 76*
COc1ccc(NC(=O)CSc2nccn2Cc2ccco2)cc1OC | · | -3 | 1 | -8 | · | · | · | ·
COc1cc(NC(=O)c2ccc(C)cc2C)ccc1NC(=O)c1cc2ccccc2o1 | · | 148* | 56* | -22 | · | · | 15 | 72*
COc1ccccc1CN(C(=O)CNC(=O)c1ccco1)C(C(=O)NCC1CCCO1)c1ccc(OC)c(OC)c1 (stereo unspecified) | · | 4 | 0 | -3 | · | · | · | ·
Cc1ccc2c(c1)C1CN(C)CCC1N2C(=O)COc1ccc(N(C)C(=O)C(C)(C)C)cc1 (stereo unspecified) | 14 | 1 | 0 | 41 | -0.14 | 33 | · | ·
Cc1ccc(O)c(N=Nc2nccs2)c1 | · | 1 | 1 | · | · | · | · | ·
Cc1ccc(O)c(C2=Nc3ccccc3N=C(c3ccc([N+](=O)[O-])cc3)C2)c1 | -17 | -3 | -2 | -4 | 0.42 | -3 | · | ·
CCOC(=O)c1sc(NC(=S)NC(=O)c2ccccc2)c(C(=O)OCC)c1C | 77* | 51* | 51* | -9 | 0.25 | 30 | 98* | 114*
Cc1ccc(-n2nc3cc(C)c(NC(=S)NC(=O)/C=C/c4ccco4)cc3n2)cc1 | 29 | 56* | 65* | -14 | -0.25 | 2 | 128* | 114*
O=C(Nc1ccc(F)c(Cl)c1)Nn1cnnc1 | · | -4 | -1 | -12 | · | · | · | ·
Cc1ccc(N2CC(C(=O)NCc3n[nH]c(=O)c4ccccc34)CC2=O)cc1 (stereo unspecified) | · | -6 | -1 | -16 | · | · | · | ·
CCOC(=O)c1c(NC(=O)c2cc(-c3ccc(O)cc3)on2)sc(C(C)=O)c1C | 35 | 84* | 78* | -2 | -0.4 | -10 | 24 | 43*
CCN(c1ccccc1)S(=O)(=O)c1ccc(Cl)c(C(=O)NCc2ccco2)c1 | · | -1 | 0 | · | · | · | · | ·
COc1ccc(/C=c2\s/c(=C(/C#N)C(=O)NCc3ccco3)n(-c3ccccc3)c2=O)cc1 | 28 | 38* | 43* | -4 | 1.1 | 62* | 8 | 43*
COC(=O)c1ccc(CSc2ncnc3ccccc23)o1 | 10 | 1 | -1 | -13 | -0.89 | 6 | · | ·
COc1ccccc1N=c1oc2c(OC)cccc2cc1C(=O)NCc1ccco1 | 83* | 69* | 76* | 21 | -0.75 | 0 | 67* | 17
COc1ccc(N=c2oc3c(OC)cccc3cc2C(=O)NCc2ccco2)cc1OC | -33 | 45* | 76* | · | 0.45 | -2 | 45* | 17
CCOC(=O)c1[nH]c2ccc(Cl)cc2c1NC(=O)/C=C/c1ccc2c(c1)OCO2 | 48 | 168* | 54* | -6 | 0.22 | -5 | 20 | 138*
CC(C(=O)Nc1ccccc1-c1ccccc1)N1CCN(C(=O)c2ccccc2)CC1 (stereo unspecified) | -4 | -2 | 0 | 15 | 2.1 | · | · | ·
COc1ccc(CNC(=O)CSc2nc(-c3ccccc3)cc(-c3cccs3)c2C#N)cc1 | -37 | 33* | 45* | -5 | 1.5 | 0 | 7 | 20
Cc1nn(-c2ccccc2)c(C)c1/C=N/NC(=O)CSc1nc2ccccc2c(=O)n1-c1ccc(Br)cc1 | 85* | 69* | 252* | 22 | 1.6 | 2 | 60* | 111*
O=[N+]([O-])c1ccccc1/C=N/Nc1nccnc1Cl | 2 | 10 | 4 | -8 | 0.27 | -5 | · | ·
Cc1cc(NC(=O)Nc2ccccc2[N+](=O)[O-])n(C)n1 | · | 1 | 2 | -9 | · | · | · | ·
SMILES | CHOP inhibitor | XBP1 UPR activ | UPR CHOP act | T cruzi inh | Dynein transport | Lmaj promast | CHOP UPR conf | XBP1 UPR conf
COc1ccc(-n2cc(CNCCCN3CCCC3=O)c(-c3ccccc3Cl)n2)cc1 | 10 | -1 | -2 | 16 | -1.2 | 7 | · | ·
Clc1cccc(Cl)c1C[n+]1ccc2ccccc2c1 | · | 2 | 2 | 20 | · | · | · | ·
COc1cc(/C=C(/C#N)c2nc3ccccc3[nH]2)ccc1OCC(=O)Nc1ccccc1C | 60 | 116* | 299* | · | 3 | -8 | 38* | 79*
COC(=O)[C@]1(Cc2ccccc2)N[C@H](CN(C)C(=O)Nc2ccc(C(F)(F)F)cc2)[C@@H]2C(=O)N(C)C(=O)[C@@H]21 | · | 0 | 0 | · | · | · | · | ·
Cc1cc(C)c2c(c1)/C(=c1/sc3n(c1=O)CN(c1ccccc1)CN=3)C(=O)N2 | 81* | 190* | 102* | -8 | -0.33 | · | 83* | 168*
CNS(=O)(=O)c1cccc(C(=O)NCC(c2cccs2)N2CCOCC2)c1 (stereo unspecified) | · | -1 | 3 | -6 | · | · | · | ·
CCOc1ccccc1NC(=O)CCC(=O)Nc1nnc(C2CCCCC2)s1 | · | 1 | -1 | 10 | · | · | · | ·
CC1=C(CC/C(C)=N/NC(N)=S)C(C)(C)CCC1 | 29 | 58* | 151* | 52 | 0.26 | 100* | 48* | 55*
c1cnc2ccc(C(c3nnnn3C3CCCCC3)N3CCCCC3)cc2c1 (stereo unspecified) | -29 | -1 | 6 | -2 | -0.69 | 28 | · | ·
COc1cccc(-n2c(SCC(=O)N3CCc4ccccc43)nnc2-c2c[nH]c3ccccc23)c1 | 90* | 336* | 102* | -31 | -1 | -7 | 43* | 229*
COc1ccc(OC)c(NC(=O)c2ccc3c(=O)n(CCc4ccccc4)c(=S)[nH]c3c2)c1 | 100* | 36* | 46* | 1 | -0.13 | -9 | 7 | 16
CCn1cc(C(=O)O)c(=O)c2cc(F)c(N3CCN(C(=S)Nc4ccccc4OC)CC3)cc21 | -15 | -1 | 2 | -23 | 0.59 | · | · | ·
Cn1nc(C(F)(F)F)c(/C=N/OC(=O)c2ccccc2)c1SCc1ccccc1Cl | 2 | 91* | 52* | -2 | -0.31 | 2 | 100* | 115*
